What all share (type): functional
What all share (details): route intraperitoneal

Test [1] concerns Mus musculus. The test is described as follows: Antitumor activity in mice bearing Ehrlich ascites tumor cells at 100 mg/kg ip. The essentials:
(§1)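 Female Swiss mice (average weight 21 ± 1 g), groups of eight, implanted with 10^6 Ehrlich ascites tumor cells from donor mice; single ip dose in DMSO given 24 h later, starting at 100 mg/kg, repeated at lower doses in new groups if active. Deaths followed for 60 days; % T/C = mean survival time treated vs vehicle controls (10 mice).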

The test system of test [2] is Mus musculus. Put plainly: Antitumor activity in mice bearing Ehrlich ascites tumor cells at 50 mg/kg ip. The essentials: as §1
In test [3] the test system is Mus musculus. The test is described as follows: Antitumor activity in mice bearing Ehrlich ascites tumor cells at 25 mg/kg ip. The essentials: as §1
Test [4] relates to Mus musculus. The test is described as follows: Antitumor activity in mice bearing Ehrlich ascites tumor cells at 12.5 mg/kg ip. The essentials:
as §1

SMILES strings stand for the structures.

Broadly, the T/C is the result in the treated group divided by that in the control group, in per cent. Compound `Cc1nc2sccn2c1/C=N/N=C(N)N.Cl` displayed a T/C in the test with Mus musculus [1] of 100%.

In the test with Mus musculus [2], `Cl.N=C(N)N/N=C/c1c(-c2ccccc2)nc2n1CCS2` showed a T/C of 100%.

In turn, `Cc1nc2n(c1/C=N/N=C(N)N)CCS2.Cl` gave a T/C with Mus musculus [2] of 100%.

On to `Cc1ccc(-c2nc3sccn3c2/C=N/N=C(N)N)cc1.Cl`, for which the T/C with Mus musculus [3] was 110%.

In the test with Mus musculus [1], `Cl.N=C(N)N/N=C/c1c(Cl)nc2n1CCS2` registered a T/C of 180%.

For the compound `Cl.N=C(N)N/N=C/c1c(-c2ccc(Cl)cc2)nc2sccn12`, in the test with Mus musculus [4], the T/C stood at 190%.

In the test with Mus musculus [2], `Cl.N=C(N)N/N=C/c1c(-c2ccccc2)nc2sccn12` returned a T/C of 120%.

The compound `Cl.N=C(N)N/N=C/c1c(Cl)nc2sccn12` registered a T/C in the test with Mus musculus [2] of 200%.

In the test on Mus musculus [2], `Cc1ccc(-c2nc3n(c2/C=N/N=C(N)N)CCS3)cc1.Cl` returned a T/C of 100%.

`O=c1[nH]cc(F)c(=O)[nH]1` [FLUOROURACIL] yielded a T/C in the test with Mus musculus [1] of 180%.

These data come from ChEMBL document CHEMBL1126111, “Potential antitumor agents. 21. Structure determination and antitumor activity of imidazo[2,1-b]thiazole guanylhydrazones” (1992).
